Source: PubChem BioAssay
HSF1 inhib = HSF1 inhibition | NIH3T3-HGL HSE-luciferase, MG132-induced, luminescence 8 h; active compounds read low | activity change, negative = inhibition, % at 7.5 µM (by protocol) | actives 0.77% (n = 300,000) | AID 2098;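 active means more than half of replicate wells show activity change below -50%, luminescence cut by over half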;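 further: luciferase reports HSF-1 transcriptional activity via heat shock element; 0% = median of DMSO wells and -100% = zero luminescence signal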
HSF-1 act = increases HSF-1 driven luciferase reporter signal; actives 1.7% (n = 300,000); AID 504408; NIH3T3-HGL HSF-1 luciferase reporter, MG132, 8 h; 100% = twice DMSO control signal; activation, % at 9 µM;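 active means mean replicate activation of at least 50% with a set share of replicates each reaching 50%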;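 further: 0% = median of the neutral control wells and 100% = twice that signal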
Jurkat NFkB inh = inhibitors of the PMA/ionomycin-induced NF-kB reporter in Jurkat cells; PMA/ionomycin-induced NF-kB luciferase reporter, luminescence; inhibition, % at 4 µM; actives 0.53% (n = 330,000); AID 435003; in the data active means inhibition above about 50%
GPR7 antagonist = human neuropeptides B/W receptor 1 antagonism. P48145. GPR7-expressing cells, fluorescence antagonist assay. inhibition, % at 4.4 µM. actives 1.1% (n = 290,000). AID 1861; in the data active means inhibition above about 16%, passing the limit was not always enough;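 further: cells stimulated with the agonist NPW; 0% = agonist with vehicle and 100% = vehicle without agonist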
Target sequence (P48145 whole entry, looked up): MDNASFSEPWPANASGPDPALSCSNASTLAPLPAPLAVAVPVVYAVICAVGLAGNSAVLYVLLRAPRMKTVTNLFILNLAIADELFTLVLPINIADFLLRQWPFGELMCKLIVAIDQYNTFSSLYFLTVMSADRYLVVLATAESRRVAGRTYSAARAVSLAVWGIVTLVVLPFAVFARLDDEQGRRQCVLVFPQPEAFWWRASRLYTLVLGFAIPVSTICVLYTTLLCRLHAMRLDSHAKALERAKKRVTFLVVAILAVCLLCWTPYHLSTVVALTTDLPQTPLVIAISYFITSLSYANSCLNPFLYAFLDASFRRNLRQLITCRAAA
697 NFkB inh = inhibitors of the PMA/ionomycin-induced NF-kB reporter in 697 B cells | 697 B-cell NF-kB luciferase reporter, 16 h | inhibition, % at 4 µM | actives 0.33% (n = 330,000); in the data active means inhibition above about 35%
T cruzi inh = T. cruzi replication inhibition; T. cruzi beta-gal in NIH3T3, luminescence, 90 h; inhibition, % (test concentration not listed); actives 1.4% (n = 300,000);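 active means mean inhibition across valid replicates above about 55%, limit read from the data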;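 further: signal also drops with host cell toxicity which is not excluded here; 0% = plate median of DMSO wells and 100% = zero luminescence signal; higher percent means less beta-gal luminescence so fewer parasites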
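Assay system: NIH/3T3 fibroblasts plus reporter T. cruzi. Amount: NIH/3T3 cells, 5,000 per well. Buffer or medium: DMEM, 2% fetal bovine serum. Doses: compound pinned at 50 nL/well, DMSO. Schedule: ≥90 h infection period, 3 h prior cell attachment. Signal: luminescent β-galactosidase signal after 60 min lysis. Read-out: parasite load inhibition, %.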
* = called active by the depositor; ? = inconclusive; · = no result given. Rows were chosen to be rich in hits. Some 4.8% of all compounds tested hit in one or more screens of this group.

SMILES | HSF1 inhib | HSF-1 act | Jurkat NFkB inh | GPR7 antagonist | 697 NFkB inh | T cruzi inh
CCN(CCCNS(=O)(=O)c1ccc2c(c1)oc(=O)n2C)c1cccc(C)c1 | · | · | -7 | 17* | 2 | ·
CN(C)CCCN(C(=O)c1ccc(S(=O)(=O)N2CCCCCC2)cc1)c1nc2c(F)cccc2s1 | 3 | 9 | 19 | 8 | -2 | 33
COc1ccc(/C=C/c2nc3ccccc3n2Cc2ccccc2OC)cc1 | 21 | 68* | -58 | 13 | -35 | 56*
O=C(Nc1nc(-c2ccc(F)cc2)cs1)C1CCN(C(=O)c2ccc(F)cc2)CC1 | -6 | -1 | 36 | · | -34 | 55*
COc1ccc(-c2noc(-c3ccccc3-c3ccccc3)n2)cc1 | -1 | 19 | -3 | -15 | -6 | 17
O=C(Nc1nc(-c2ccccn2)cs1)Nc1ccc(F)cc1F | 15 | 10 | -3 | -4 | -63 | 55*
CC1=Nc2ccc(C)c3nc(C)cc(c23)N1c1ccc(C)cc1 | -53* | -64 | 0 | -7 | -39 | 10
Cc1ccc(S(=O)(=O)N2CCN(S(=O)(=O)c3ccccc3)C2)cc1 | -8 | -10 | · | 11 | · | -2
COc1ccccc1Nc1nc(NCCCN(C)C)nc(N)c1[N+](=O)[O-] | -73* | -78 | 14 | -8 | 11 | 29
CCC(C)(C)n1nnnc1CN1CCN(C(c2ccccc2)c2ccccc2)CC1 | -5 | -7 | 6 | -14 | -6 | 17
O=C(c1ccc(Cn2c(=S)[nH]c3cc4c(cc3c2=O)OCO4)cc1)N1CCN(c2ccccc2)CC1 | 2 | 12 | 14 | -9 | -3 | 38
Cc1cc(/C=C2\NC(=S)NC2=O)c(C)n1-c1cccnc1 | -5 | 9 | -17 | -8 | 1 | -7
Cc1ccc(-c2cc(C(=O)N3CCN(c4ccc(F)cc4)CC3)c3ccccc3n2)o1 | 13 | 2 | -1 | 15 | -3 | 29
Cc1cc(C)nc(N(C#N)CCOc2ccc(Cl)cc2)n1 | 15 | 48 | 10 | -8 | -15 | -2
NC(=O)c1ccc(NC(=O)Nc2ccc3c(c2)OCO3)cc1 | 16 | 58* | -45 | 6 | -19 | 0
CCCCOc1ccc(C(=O)CCN2CCOCC2)cc1 | 17 | 40 | -8 | -4 | 13 | 56*
CC(C)NC(=O)Nc1cccc2c1O[C@H](CN(C)S(C)(=O)=O)[C@@H](C)CN([C@H](C)CO)C2=O | · | · | 1 | · | 1 | ·
Cc1ccc(S/C=C\C(=O)c2ccccc2)cc1 | 85 | 118* | -16 | 5 | -132 | 16
Oc1ccc(-c2csc(Nc3ncccn3)n2)cc1O | 75 | 89* | · | 6 | · | -97
Cc1ccc(S(=O)(=O)N2CCOC2CNC(=O)C(=O)NCc2ccc3c(c2)OCO3)cc1 (stereo not given) | 0 | 3 | 1 | 19 | 10 | 1
CCOC(=O)c1cnc(-n2nc(C)cc2C)nc1NNc1ncc(-c2ccccc2)cn1 | -1 | 11 | 5 | -7 | -1 | 15
CS(=O)(=O)c1nc(S(=O)(=O)c2ccc(Cl)cc2)c(N2CCN(CCO)CC2)s1 | -2 | -9 | 10 | -3 | 5 | -15
O=C(CCCCCn1c(=S)[nH]c2cc3c(cc2c1=O)OCO3)N1CCN(C(=O)c2ccco2)CC1 | -67* | -76 | -1 | 11 | -5 | 6
CCCCCCCCCCCCN1[C@@H](CC(=O)OC)c2cc(C(F)(F)F)ccc2S1(=O)=O | -7 | -12 | 20 | · | 7 | -3
O=C(COC(=O)c1c(Cl)cccc1Cl)NCC1CCCO1 (stereo not given) | 1 | 15 | 5 | -4 | 2 | -22
SMILES | HSF1 inhib | HSF-1 act | Jurkat NFkB inh | GPR7 antagonist | 697 NFkB inh | T cruzi inh
COC(=O)CCS(=O)(=O)c1nc(-c2ccccc2)cc(C(F)(F)F)n1 | -94* | -94 | 15 | 15 | -32 | -38
CCN(CC)CCn1c(SCC(=O)NCCC2=CCCCC2)nc2c(sc3ccccc32)c1=O | 17 | 34 | -65 | -7 | 3 | 60*
CC1=NN(c2ccccc2)C(=O)C1N=Nc1ccc(S(N)(=O)=O)cc1 (stereo not given) | -78* | -80 | 2 | -15 | -5 | ?
COc1ccc(Cc2noc(CN3CCCN(Cc4ccc(F)cc4)CC3)n2)cc1OC | 1 | 8 | -12 | 10 | -6 | 78*
COc1cc(/C=C/[N+](=O)[O-])ccc1OC(=O)/C=C/c1ccc(F)cc1 | 60 | 70* | -9 | 23 | -20 | 41
Cc1cccc(-c2nn(-c3ccccc3)cc2C(=O)N2CCN(C3CCS(=O)(=O)C3)CC2)c1 (stereo not given) | · | · | -2 | · | 2 | ·
Cc1cc(C)c(NC(=O)CNC(=O)c2cc(C3CC3)nn2-c2ccccc2)c(C)c1 | · | · | -2 | · | 7 | ·
Cc1ccc(C(C)(C)C)c(OCCN2CCCC2)c1 | 3 | 3 | -9 | -4 | 1 | 42
CCc1ccc2c(CN(C)Cc3ccccc3OC)cc(=O)oc2c1 | 0 | 16 | -78 | 0 | -38 | 8
CCOc1ccc(N(C)S(=O)(=O)c2ccc(C)c(C(=O)Nc3nnc(C4CC4)s3)c2)cc1 | · | · | -3 | · | 21 | ·
O=C(c1ccc2c(c1)OCO2)N1CCC(Cc2ccccc2)CC1 | -15 | -9 | 13 | 19* | -5 | 3
C/C(=N\Nc1nc(-c2ccccc2)cs1)c1cccs1 | -70* | -75 | -9 | -3 | -44 | 1
O=C1CC(c2ccccc2)CC2=C1C=Nc1ccccc1N2 (stereo not given) | -4 | 5 | 17 | -5 | -28 | -3
Cc1ccc(S(=O)(=O)c2ncccc2[N+](=O)[O-])cc1 | -97* | -97 | 27 | 28 | 7 | 65*
Cc1cc(C(=O)N2CCc3c([nH]c4ccccc34)C2c2cccc(Cl)c2)nn1C (stereo not given) | 11 | 16 | 12 | 3 | 4 | 56*
CCOC(=O)c1nnn(CC(=O)NC(=O)Nc2ccccc2)c1C(=O)OCC | 0 | -6 | -2 | 0 | 2 | -9
COC1(OC)C(/C=C/c2ccc(Cl)cc2)C(C#N)(C#N)C1(OC)OC (stereo not given) | 80 | 99* | 17 | 14 | 23 | -6
CC(NCc1ccccc1Cl)C(=O)Nc1ccc(S(=O)(=O)N2CCCC2)cc1 (stereo not given) | -4 | -12 | 2 | -3 | -17 | 17
COc1ccc(C2=CC(=O)CC(c3ccc(F)cc3)C2)cn1 (stereo not given) | 29 | 61* | 16 | · | 11 | -4
CCC1Oc2ccc(C)cc2N(Cc2cccc(C)c2)C1=O (stereo not given) | 8 | 54* | 0 | 0 | -7 | 1
COc1ccc(CNC(=O)C2CSC(=O)C2)cc1 (stereo not given) | 4 | -8 | 6 | 0 | 13 | 56*
CCOC(=O)[C@H]1[C@H]2COc3cc(OC)ccc3[C@@H]2N2C(=O)[C@@H](CO)NC(=O)[C@@]12C | · | · | -1 | · | 19 | ·
